# According to PubChem BioAssay:
# Activity calls are given as the source filed them.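 The calls were made as follows: active = GFP response above 150% of the DMSO control; inconclusive = Fewer than 70 cells counted for a yeast strain; inactive = the rest.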
# Assay: yeast TOR pathway reporter LAP4-GFP change – cell-based, cherry picks, flow cytometry, mother/daughter gates, confirmation (AID 2271);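 also: ratio of sample to DMSO plate mean so 100% equals DMSO level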
# Settings: S. cerevisiae LAP4-GFP strain, 3 h, measured here: mother cell gate response, at 10 µM, stronger effect = higher value, 100 means same as DMSO control
# Summary of the method: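 System: GFP-fusion yeast strain; Incubation: compound exposure 3 h at 30 °C, end-over-end rotation; Measured by: GFP by flow cytometry; Read-out: median GFP fluorescence as percent of plate-mean DMSO wells; Medium: synthetic complete (SC) yeast growth medium; Compound: single test-compound dose, 10 µM final; Benchmarks: DMSO-only negative wells, rapamycin 400 ng/mL positive wells.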
row,Compound,GFP response relative to DMSO
1,CCN(C(=O)c1ccccc1Cl)c1ccccc1,110%
2,CCN(CC)CCNC(=O)Cn1c(-c2ccccn2)nc2ccccc21,98.3%
3,Nc1cc(N)nc(SCC(=O)N2CCc3ccccc32)n1,96.1%
4,N#C/C(=C\c1ccc(N2CCOCC2)o1)c1ccccc1,103%
5,CS(=O)(=O)N1CCc2cc(C(=O)Nc3ccc(COCC(F)(F)F)cc3)ccc21,93.1%
6,CCc1noc(C)c1C(=O)Nc1nc(-c2ccc(Cl)cc2Cl)cs1,97.4%
7,O=C(O)c1ccc2c3c(ncnc13)-c1ccccc1C2=O,134%
8,Cc1ccc(NC(=O)c2ccccc2)cc1,100%
9,Cc1ccc(C)c(-c2nnc(NC(=O)c3ccc([N+](=O)[O-])o3)o2)c1,116%
10,COc1ccc(N2C(=O)C(Cl)=C(Oc3cccc(OC)c3)C2=O)cc1,227%
11,Cc1cc(C)c(S(=O)(=O)ON2C(=O)c3ccccc3C2=O)cc1C,252%
12,O=C(COC(=O)/C=C/c1cccs1)Nc1nc(-c2ccccc2)cs1,101%
13,CCOc1ccccc1/C=C/C(=O)c1ccc(Cl)cc1,97.2%
14,O=C(NC(=S)NNC(=O)c1cnccn1)c1ccc(F)cc1,254%
15,Cc1ccc(Nc2c(-c3ccccn3)nc3ccc(C)cn23)cc1,153%
16,O=c1/c(=C/c2cccc3ccccc23)sc2ncnn12,180%
17,Cc1c(NC(=O)/C(C#N)=C/c2c(N3CCCCC3)nc3ccccn3c2=O)c(=O)n(-c2ccccc2)n1C,95.1%
18,CS(=O)(=O)N1N=C(c2ccco2)CC1c1ccc(Br)cc1 (stereo not given),103%
19,O=C(Oc1ccnc2cc(Cl)ccc12)N1CCCCCC1,117%
20,Cc1c([N+](=O)[O-])cnc(Sc2ccccc2)c1[N+](=O)[O-],127%

row,Compound,GFP response relative to DMSO
1,Cc1cc(C(=O)Nc2nc(-c3ccccn3)cs2)ccc1[N+](=O)[O-],155%
2,COc1cc(/C=C/C(=O)c2c(O)cc(C)oc2=O)cc(OC)c1O,106%
3,COc1ccc2ccccc2c1/C=N/Nc1cccc(C(=O)O)c1,98.4%
4,CCn1c(=O)c(C(=O)NC(C)C)c(O)c2ccccc21,101%
5,CCOc1cc(N2CCOCC2)c(OCC)cc1NC(=O)C(NC(=O)c1ccco1)C(C)C (stereo not given),93.1%
6,CNC(=O)/C(C#N)=C/c1c(N(Cc2ccccc2)Cc2ccccc2)nc2c(C)cccn2c1=O,93.1%
7,O=C(COc1ccccc1)N1CCN(c2ncnc3c2cnn3-c2ccccc2)CC1,105%
8,O=S(=O)(c1ccc(Oc2ccccc2)cc1)N1CCOCC1,97.2%
9,O=S(=O)(/N=C(/Nc1ccc(F)cc1F)c1ccc(Cl)cc1)c1ccccc1,96.5%
10,CC(=O)Nc1cccc(Oc2ccc(-c3noc(C)n3)cc2)c1,102%
11,C/C(=N/NC(=O)c1ccc(C(C)(C)C)cc1)c1ccccn1,209%
12,O=C(Sc1cccc2cccnc12)c1ccccc1Br,153%
13,CCOc1cc(-c2nc3cc(C)ccn3c2NCC2CCCO2)ccc1O (stereo not given),87.3%
14,Oc1ccccc1/C=N/c1c(-c2ccco2)nc2ccccn12,97.2%
15,Cc1ccc(C2=NN(S(C)(=O)=O)C(c3ccc4c(c3)OCO4)C2)cc1 (stereo not given),115%
16,COc1ccccc1NC(=O)Cn1nnc(-c2ccccc2NC(=O)c2ccco2)n1,89%
17,Cc1ccc(C(=O)N/C(=C/c2ccco2)C(=O)N2CCOCC2)cc1,104%
18,COc1ccc(-c2cc3cc(C(=O)O)ccn3c2C(=O)c2ccccc2)cc1,108%
19,COc1ccccc1C(=O)NNC(=S)NC(=O)c1cccs1,202%
20,CC(=O)Oc1c(C)cc(Cl)cc1C(=O)Nc1ccc([N+](=O)[O-])cc1Cl,93%

# Assay: TOR pathway reporter MEP2-GFP, retest of hits – S. cerevisiae, flow cytometry GFP, cherry picks, confirmation (AID 2272);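 also: ratio of well signal to plate DMSO mean so 100% equals DMSO level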
# Settings: S. cerevisiae MEP2-GFP strain, 3 h, at 10 µM, stronger effect = higher value
row,Compound,GFP response vs DMSO
1,CCN(C(=O)c1ccccc1Cl)c1ccccc1,99.3% (inactive)
2,CCN(CC)CCNC(=O)Cn1c(-c2ccccn2)nc2ccccc21,100% (inactive)
3,Nc1cc(N)nc(SCC(=O)N2CCc3ccccc32)n1,105% (inactive)
4,N#C/C(=C\c1ccc(N2CCOCC2)o1)c1ccccc1,104% (inactive)
5,CS(=O)(=O)N1CCc2cc(C(=O)Nc3ccc(COCC(F)(F)F)cc3)ccc21,100% (inactive)
6,CCc1noc(C)c1C(=O)Nc1nc(-c2ccc(Cl)cc2Cl)cs1,103% (inactive)
7,O=C(O)c1ccc2c3c(ncnc13)-c1ccccc1C2=O,135% (inactive)
8,Cc1ccc(NC(=O)c2ccccc2)cc1,100% (inactive)
9,Cc1ccc(C)c(-c2nnc(NC(=O)c3ccc([N+](=O)[O-])o3)o2)c1,107% (inactive)
10,COc1ccc(N2C(=O)C(Cl)=C(Oc3cccc(OC)c3)C2=O)cc1,105% (inactive)
11,Cc1cc(C)c(S(=O)(=O)ON2C(=O)c3ccccc3C2=O)cc1C,114% (inactive)
12,O=C(COC(=O)/C=C/c1cccs1)Nc1nc(-c2ccccc2)cs1,105% (inactive)
13,CCOc1ccccc1/C=C/C(=O)c1ccc(Cl)cc1,98.3% (inactive)
14,O=C(NC(=S)NNC(=O)c1cnccn1)c1ccc(F)cc1,104% (inactive)
15,Cc1ccc(Nc2c(-c3ccccn3)nc3ccc(C)cn23)cc1,108% (inactive)
16,O=c1/c(=C/c2cccc3ccccc23)sc2ncnn12,116% (inactive)
17,Cc1c(NC(=O)/C(C#N)=C/c2c(N3CCCCC3)nc3ccccn3c2=O)c(=O)n(-c2ccccc2)n1C,96.2% (inactive)
18,CS(=O)(=O)N1N=C(c2ccco2)CC1c1ccc(Br)cc1 (stereo not given),100% (inactive)
19,O=C(Oc1ccnc2cc(Cl)ccc12)N1CCCCCC1,437% (active)
20,Cc1c([N+](=O)[O-])cnc(Sc2ccccc2)c1[N+](=O)[O-],102% (inactive)

row,Compound,GFP response vs DMSO
1,Cc1cc(C(=O)Nc2nc(-c3ccccn3)cs2)ccc1[N+](=O)[O-],107% (inactive)
2,COc1cc(/C=C/C(=O)c2c(O)cc(C)oc2=O)cc(OC)c1O,105% (inactive)
3,COc1ccc2ccccc2c1/C=N/Nc1cccc(C(=O)O)c1,105% (inactive)
4,CCn1c(=O)c(C(=O)NC(C)C)c(O)c2ccccc21,100% (inactive)
5,CCOc1cc(N2CCOCC2)c(OCC)cc1NC(=O)C(NC(=O)c1ccco1)C(C)C (stereo not given),107% (inactive)
6,CNC(=O)/C(C#N)=C/c1c(N(Cc2ccccc2)Cc2ccccc2)nc2c(C)cccn2c1=O,112% (inactive)
7,O=C(COc1ccccc1)N1CCN(c2ncnc3c2cnn3-c2ccccc2)CC1,101% (inactive)
8,O=S(=O)(c1ccc(Oc2ccccc2)cc1)N1CCOCC1,100% (inactive)
9,O=S(=O)(/N=C(/Nc1ccc(F)cc1F)c1ccc(Cl)cc1)c1ccccc1,102% (inactive)
10,CC(=O)Nc1cccc(Oc2ccc(-c3noc(C)n3)cc2)c1,107% (inactive)
11,C/C(=N/NC(=O)c1ccc(C(C)(C)C)cc1)c1ccccn1,126% (inactive)
12,O=C(Sc1cccc2cccnc12)c1ccccc1Br,122% (inactive)
13,CCOc1cc(-c2nc3cc(C)ccn3c2NCC2CCCO2)ccc1O (stereo not given),103% (inactive)
14,Oc1ccccc1/C=N/c1c(-c2ccco2)nc2ccccn12,100% (inactive)
15,Cc1ccc(C2=NN(S(C)(=O)=O)C(c3ccc4c(c3)OCO4)C2)cc1 (stereo not given),141% (inactive)
16,COc1ccccc1NC(=O)Cn1nnc(-c2ccccc2NC(=O)c2ccco2)n1,100% (inactive)
17,Cc1ccc(C(=O)N/C(=C/c2ccco2)C(=O)N2CCOCC2)cc1,101% (inactive)
18,COc1ccc(-c2cc3cc(C(=O)O)ccn3c2C(=O)c2ccccc2)cc1,105% (inactive)
19,COc1ccccc1C(=O)NNC(=S)NC(=O)c1cccs1,128% (inactive)
20,CC(=O)Oc1c(C)cc(Cl)cc1C(=O)Nc1ccc([N+](=O)[O-])cc1Cl,101% (inactive)
